Bioassay records: PubChem BioAssay, Johns Hopkins Ion Channel Center
TRPC4 PAM = allosterically enhances the mouse TRPC4 cation channel. Q9QUQ5. HEK293 TRPC4beta/mu-opioid, DAMGO EC20, Fluo-4 Ca2+ flux; hits give high values. B-score at 10 µM. 0.42% of 310,000 active;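 active means B-score of calcium response area above 5 SD of library B-scores, with initial fluorescence ratio within 5 SD of library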
Target sequence (Q9QUQ5 whole entry, looked up): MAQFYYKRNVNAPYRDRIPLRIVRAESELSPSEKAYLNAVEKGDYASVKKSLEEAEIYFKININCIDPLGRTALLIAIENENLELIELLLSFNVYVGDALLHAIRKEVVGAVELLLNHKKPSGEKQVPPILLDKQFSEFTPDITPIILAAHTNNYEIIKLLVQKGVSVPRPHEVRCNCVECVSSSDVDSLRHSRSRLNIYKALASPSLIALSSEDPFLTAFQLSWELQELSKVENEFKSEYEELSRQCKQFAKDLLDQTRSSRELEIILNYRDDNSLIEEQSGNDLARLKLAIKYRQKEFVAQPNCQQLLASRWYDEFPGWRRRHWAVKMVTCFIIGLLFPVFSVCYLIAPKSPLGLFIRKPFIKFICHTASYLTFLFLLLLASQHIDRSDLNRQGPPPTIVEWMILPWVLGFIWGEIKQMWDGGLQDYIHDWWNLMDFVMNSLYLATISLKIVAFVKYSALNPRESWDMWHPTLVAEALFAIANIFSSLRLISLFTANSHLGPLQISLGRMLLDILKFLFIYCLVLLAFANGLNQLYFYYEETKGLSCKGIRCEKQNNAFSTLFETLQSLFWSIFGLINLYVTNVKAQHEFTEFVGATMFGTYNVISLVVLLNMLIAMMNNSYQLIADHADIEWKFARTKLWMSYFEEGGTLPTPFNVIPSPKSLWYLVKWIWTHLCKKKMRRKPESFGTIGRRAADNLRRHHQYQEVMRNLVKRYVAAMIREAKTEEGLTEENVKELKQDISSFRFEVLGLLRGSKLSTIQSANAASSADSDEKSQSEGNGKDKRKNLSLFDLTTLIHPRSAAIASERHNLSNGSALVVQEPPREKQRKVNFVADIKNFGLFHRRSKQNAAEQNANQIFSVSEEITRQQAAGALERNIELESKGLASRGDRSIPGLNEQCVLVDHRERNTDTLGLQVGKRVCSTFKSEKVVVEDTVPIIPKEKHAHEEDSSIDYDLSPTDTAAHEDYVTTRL
TRPC4 agonist = TRPC4 (mouse) channel activation | Q9QUQ5 | HEK293 TRPC4beta/mu-opioid, Fluo4 calcium fluorescence; hits give high values | B-score at 10 µM | 0.49% of 310,000 active | AID 2237;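 active means B-score above 5 SD of library B-scores, and initial fluorescence ratio not above library mean plus 5 SD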;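 further: positive B-score marks a calcium rise read as TRPC4 activation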
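Assay system – TRPC4beta and mu-opioid receptor HEK293 stable cells · Measured by – Fluo4 fluorescence, kinetic · Schedule – dye loading 45 min room temperature, 110 s kinetic read · Read-out – B-scored integrated calcium fluorescence ratio · Controls – buffer and maximal DAMGO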
TRPC6 inh = mouse TRPC6 channel inhibition | B-score at 10 µM | 1.1% of 310,000 active | Q61143 | HEK293-TRPC6, membrane potential dye, ACh-evoked depolarization; hits give low values;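 active means B-score under library mean minus 3 SD, initial fluorescence not abnormally high, positive integrated signal ratio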;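 further: B-score derived from integrated fluorescence ratio over the kinetic read; more negative B-score means stronger inhibition of depolarization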
TRPC4 inh = inhibitors of mouse TRPC4 channel. Q9QUQ5. HEK293 TRPC4beta/mu-opioid, DAMGO-evoked Fluo4 calcium flux; hits give low values. 0.39% of 300,000 active. B-score at 10 µM;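 active means B-score over 3 SD under the library average, no early fluorescence shift, positive overall ratio signal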
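Test system – stable TRPC4beta/mu-opioid receptor HEK293 cells · Probe or stimulus – DAMGO, a submaximal dose followed by a maximal one · Dosing – one concentration per compound · Signal – Fluo4 calcium fluorescence by kinetic imaging, 5 s 1 Hz baseline · Evaluation – per-well B score of integrated baseline-normalized Fluo4 ratio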
TRPC6 act = activates the mouse TRPC6 cation channel; B-score at 10 µM; HEK293-TRPC6 membrane potential dye fluorescence; hits give high values; 0.13% of 310,000 active;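 active means B-score of the integrated fluorescence ratio above library mean plus 3 SD, and starting fluorescence ratio within library mean plus 5 SD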;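 further: higher score means more depolarization so channel activation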
Numbers stand for hits; n = inactive; x = no result given. Compounds with a hit are over-represented: about 2.3% of the library has one in this group of screens.

SMILES	TRPC4 PAM	TRPC4 agonist	TRPC6 inh	TRPC4 inh	TRPC6 act
CCc1ccc2c(c1)[C@]1(C(=O)N2)[C@@H]2C(=O)N(Cc3ccccc3)C(=O)[C@@H]2[C@@H]2CCCN21	n	n	n	n	n
CN1CCC23c4ccccc4NC1C21CCN(C)C3Nc2ccccc21	n	n	n	n	n
O=C(CSc1nc2[nH]ncc2c(=O)n1-c1ccccc1Br)NCc1ccccc1Cl	n	n	n	-6	n
COc1ccccc1N(C(=O)c1snc(C(N)=O)c1N)C(C(=O)NCc1ccccc1)c1ccc(O)cc1 (stereo not drawn)	n	n	n	-8	n
CCCCCCN1C=C/C(=C\C=C(C#N)C#N)c2ccccc21	n	n	n	n	n
COC(=O)CN1C(=O)[C@H]2[C@@H](c3ccc(C)o3)N3C(=O)CN(Cc4ccccn4)C(=O)[C@@]3(Cc3ccccc3)[C@H]2C1=O	n	n	n	n	n
CC1(C)Cc2c(sc(NC(=O)C(=O)N3CCOCC3)c2C(N)=O)CO1	n	n	n	n	n
N=c1c2c(-c3ccccc3)c(-c3ccccc3)n(Cc3ccco3)c2ncn1Cc1ccco1	n	46	n	n	n
Cc1cc(C=O)c(C)n1-c1ccc(Oc2ccc([N+](=O)[O-])cn2)cc1	n	n	n	n	n
CC1(C)CC2CC(C)(CN2C(=O)c2ccc([N+](=O)[O-])cc2[N+](=O)[O-])C1 (stereo not drawn)	n	n	n	n	n
CCCCN(CC)CCNC(=O)c1cc2c(=O)n(C)c3ccccc3c2s1	16	n	n	n	n
CCN(Cc1ccccc1)C(=O)c1ccc(N(C)S(=O)(=O)c2ccc(C)cc2)cc1	n	n	n	n	n
CN(CC(=O)NC1CCCc2ccccc21)C1CCCCC1 (stereo not drawn)	n	n	n	-5	n
Cc1ccc(NC(=S)NC(=O)c2sc3ccccc3c2Cl)c(C(=O)O)c1	n	n	n	-6	n
COC(=O)c1ccc(S(=O)(=O)N2CCCN(Cc3cccc(Br)c3F)CC2)n1C	n	n	n	n	n
Cc1ccc(NC(=O)C(C)OC(=O)Cc2c[nH]c3ccccc23)cc1 (stereo not drawn)	n	n	n	-6	n
C=CCOc1ccc(CN(C)Cc2nc3cc(C(F)(F)F)ccc3c(=O)[nH]2)cc1	15	n	n	n	n
Cc1ccc(-c2cnc(NCc3cc4c(cc3[N+](=O)[O-])OCO4)n2C)cc1C	n	n	n	n	n
Cc1ccc(C(=O)NCC(=O)OCC(=O)N(CC(C)C)c2c(N)n(Cc3ccccc3)c(=O)[nH]c2=O)cc1	n	n	n	n	n
Cc1ccc(CS(=O)Cc2ccc(C(=O)NCc3ccc(OC(C)C)cc3)o2)cc1 (stereo not drawn)	n	n	n	n	n
CC(C)OC(=O)c1cccnc1SCC(=O)N(C)c1ccccc1	n	n	n	n	n
COCCn1c(=N)c(C(=O)NCCc2ccccc2)cc2c(=O)n3cccc(C)c3nc21	n	n	n	n	n
CCOC(=O)CC(NC(=O)c1cc2cc(Br)ccc2oc1=O)c1cccc([N+](=O)[O-])c1 (stereo not drawn)	26	n	n	n	n
O=C(CNc1ccc(Br)cc1)c1ccc(O)cc1	n	n	n	-8	n
CCCCCCCn1ccc(=N)cc1	n	n	n	n	n
SMILES	TRPC4 PAM	TRPC4 agonist	TRPC6 inh	TRPC4 inh	TRPC6 act
COc1ccc(C(=O)NNC(=S)NC(=O)c2ccc(Br)o2)cc1OC	n	n	n	n	n
COC(=O)[C@@]1(Cc2ccc(F)cc2)[C@H]2c3cc(C(=O)N(C)C)n(CCc4ccccn4)c3C[C@H]2CN1C(=O)c1ccccc1	n	143	n	n	n
O=C(/C=C/c1ccc(Cl)cc1Cl)N(Cc1ccccc1)C1CCS(=O)(=O)C1 (stereo not drawn)	n	n	n	n	n
COc1cccc(NC(=O)CN(C)C(C)C(=O)Nc2ccc(S(=O)(=O)N3CCCC3)cc2)c1 (stereo not drawn)	n	n	n	n	n
COc1ccc2c(c1OC)C(=O)OC2C1c2c(cc3c(c2OC)OCO3)CCN1C (stereo not drawn)	n	n	n	n	n
COc1ccccc1N1CCN(CC(C)N(C(=O)C2CCCCC2)c2ccccn2)CC1 (stereo not drawn)	n	n	n	-6	n
CCOc1ccccc1CN1CCC(n2nccc2NC(=O)CCc2ccccc2)CC1	n	n	n	-7	n
COC(=O)c1ccc(/C=N/N2CCN(Cc3ccc(C)cc3C)CC2)cc1	16	n	n	n	n
C=CC#CC[N+]1(CC#Cc2ccccc2)CCOCC1	n	n	n	n	n
O=[N+]([O-])c1ccc2[nH]nc(-c3ccccc3)c2c1	n	n	n	-6	n
COCCCN1C(=O)c2[nH]nc(-c3ccccc3O)c2C1c1ccc(Cl)cc1 (stereo not drawn)	13	n	n	n	n
Cc1nc2c(C(=O)NCc3ccco3)cnn2c(C)c1Cc1ccc(F)cc1Cl	n	n	n	n	n
CCCN1CCN(C(=O)Cn2c(=O)oc3cc(S(=O)(=O)NCc4ccccc4)ccc32)CC1	n	104	n	n	n
Oc1c(CN2CCc3ccccc3C2)cc(Cl)c2cccnc12	n	69	n	n	n
CC(=O)C1=C(O)C(=O)N(Cc2ccco2)C1c1ccc2c(c1)OCO2 (stereo not drawn)	n	n	n	-7	n
CCCCCn1c(=O)[nH]c2cc(C(=O)NCCN(CC)CC)ccc2c1=O	14	n	n	n	n
CC(C)CC(NS(=O)(=O)OCC(Cl)(Cl)Cl)c1ccccc1 (stereo not drawn)	n	n	n	x	n
COc1ccc(-n2c(-c3ccc(Br)cc3)c[n+]3c2CCCCC3)cc1	n	n	n	-6	n
CCN1CCN(c2ccc(S(=O)(=O)N3CCOCC3)cc2NC(=O)c2ccccc2OC(F)F)CC1	n	131	n	n	n
CCS(=O)(=O)N1CCN(C(=O)c2cccc3ccccc23)CC1	n	n	n	n	n
CN(C)CCN(C(=O)c1ccc2c(c1)CCCC2)c1nc2cc3c(cc2s1)OCCO3	n	n	n	n	n
Cc1c(N2C(=O)/C(=C\C3CC=CCC3)SC2=S)c(=O)n(-c2ccccc2)n1C (stereo not drawn)	17	n	n	n	n
Cc1cc(OCCCN2CCCC2)ccc1Cl	12	n	n	n	n
COc1cc2cc(C(N)=O)c(N)nc2cc1OC	13	n	n	n	n
O=C(O)C1C2C=CC(C2)C1C(=O)NC1CCN(Cc2ccccc2)CC1 (stereo not drawn)	n	122	n	n	n
SMILES	TRPC4 PAM	TRPC4 agonist	TRPC6 inh	TRPC4 inh	TRPC6 act
CCOC(=O)[C@@H]1CCN(Cc2ccccc2)C[C@H]1c1ccccc1	n	n	n	-7	n
O=C(Nc1nccs1)c1ccc(S(=O)(=O)N2CCOCC2)cc1	n	n	n	n	n
CCN(CC)S(=O)(=O)c1ccc(C(=O)NCCOC(=O)c2ccc(F)cc2F)cc1	n	n	n	n	n
c1ccc(CN2C3=NCCCN3c3ccccc32)cc1	n	n	n	n	n
Cc1cc(C=O)c(C)n1-c1ccc(NC2CCCC2)c([N+](=O)[O-])c1	13	n	n	n	n
Cc1cc(SCC(=O)Nc2c(C)n(C)n(-c3ccccc3)c2=O)nc2ccccc12	n	n	n	n	n
COc1ccccc1NC(=O)COC(=O)c1oc2ccccc2c1C	n	n	n	n	n
